The array DNA melting data of Ke et al. (doi:10.1101/2024.01.08.574731)

Assays:
[1] = melting temperature; fluorescence melt of hairpins on a sequencing array, two-state fit, raised by 9.35 °C to match UV melts; conditions: sodium 0.088 M
Outline: (§1)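 Cy3 fluorescence of library hairpins on a sequenced MiSeq flow cell, with annealed Cy3 and quencher oligos, was imaged in 50 mM Na-HEPES pH 8.0, 25 mM NaCl in 2.5 °C steps up to 60 °C. Signals were normalised to pre-quench Cy3 and to control variants. Melting temperature and folding enthalpy came from bootstrapped two-state fits, inverse-variance combined over four replicates. Fitted temperatures were raised by 9.35 °C to match UV melts.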

[2] = folding enthalpy; higher = less favourable; fluorescence melt of hairpins on a sequencing array, two-state fit; conditions: sodium 0.088 M
Outline: as §1

GAATGCCGAAAGGCGTTC (((.(((....))).)))
Tm [1]: 61.6 °C | folding enthalpy [2]: -27.7 kcal/mol

GAATGCGAAAGCAAATTC ((((((....)))..)))
Tm [1]: 33.6 °C | folding enthalpy [2]: -18.9 kcal/mol

GAATGCGAAAGCACATTC ((((((....)))..)))
Tm [1]: 31.3 °C | folding enthalpy [2]: -13.2 kcal/mol

GAATGCGAAAGCACCTTC ((((((....)))..)))
Tm [1]: 33.2 °C | folding enthalpy [2]: -11.2 kcal/mol

GAATGCGAAAGCAGATTC ((((((....)))..)))
Tm [1]: 43.2 °C | folding enthalpy [2]: -15.6 kcal/mol

GAATGCGGAAACGCATCC (.(((((....))))).)
Tm [1]: 42.5 °C | folding enthalpy [2]: -11.6 kcal/mol

GAATGCGGAAACGCGTTC (((.(((....))).)))
Tm [1]: 54.2 °C | folding enthalpy [2]: -37.5 kcal/mol

GAATGGAAACATTC (((((....)))))
Tm [1]: 40.6 °C | folding enthalpy [2]: -24.9 kcal/mol

GAATGGCGAAAGCCGTTC (((.(((....))).)))
Tm [1]: 58.1 °C | folding enthalpy [2]: -22.4 kcal/mol

GAATGGCGAAAGCCTTTC (((.(((....))).)))
Tm [1]: 47.2 °C | folding enthalpy [2]: -21 kcal/mol

GAATGGGAAACCATTC ((((((....))))))
Tm [1]: 51.7 °C | folding enthalpy [2]: -37.9 kcal/mol

GAATGGGGAAACCTATTC ((((.((....)).))))
Tm [1]: 37.9 °C | folding enthalpy [2]: -31.6 kcal/mol

GAATGGGGAAACCTGTTC (((..((....))..)))
Tm [1]: 29.9 °C | folding enthalpy [2]: -13.1 kcal/mol

GAATTACGAAAGTACTTC (((.(((....))).)))
Tm [1]: 32.5 °C | folding enthalpy [2]: -20.1 kcal/mol

GAATTACGAAAGTAGTTC (((.(((....))).)))
Tm [1]: 42.6 °C | folding enthalpy [2]: -31.5 kcal/mol

GAATTCGCGAAAGCGTTC (((..(((....))))))
Tm [1]: 19.9 °C | folding enthalpy [2]: -6.23 kcal/mol

GAATTCGGAAACGAATCC (.(((((....))))).)
Tm [1]: 36.8 °C | folding enthalpy [2]: -16.6 kcal/mol

GAATTCGGAAACGAATTC (((((((....)))))))
Tm [1]: 58.6 °C | folding enthalpy [2]: -35 kcal/mol

GAATTCGGAAACGGATTC ((((.((....)).))))
Tm [1]: 45.4 °C | folding enthalpy [2]: -36.2 kcal/mol

GAATTGGGAAACCAATCC (.(((((....))))).)
Tm [1]: 29.8 °C | folding enthalpy [2]: -14.6 kcal/mol

GAATTGGGAAACCAGTTC (((.(((....))).)))
Tm [1]: 39.4 °C | folding enthalpy [2]: -30.1 kcal/mol

GACAAAGCGAAAGCTGTC (((..(((....))))))
Tm [1]: 50.6 °C | folding enthalpy [2]: -19.7 kcal/mol

GACAACACGAAAGTGGTC (((..(((....))))))
Tm [1]: 39.8 °C | folding enthalpy [2]: -16 kcal/mol
